Results collected from several papers.
Each line is one published result; the experiments were not run side by side.
TAOK2: Serine/threonine-protein kinase TAO2 (TAOK2, Homo sapiens, UniProt Q9UL54)
Fibroblast growth factor 14: Fibroblast growth factor 14 (Homo sapiens, UniProt Q92915)

| Compound | target | assay | setting | measurement | value |
| --- | --- | --- | --- | --- | --- |
| C[C@]1(O)CCCN(c2nc(Nc3ccc(S(=O)(=O)N[C@H]4CC[C@H](CN5CCN(c6ccc(C7CCC(=O)NC7=O)cc6F)CC5)CC4)cc3Cl)ncc2C(F)(F)F)C1 (stereo partly drawn) | Leucine-rich repeat serine/threonine-protein kinase 2 (LRRK2, Homo sapiens, UniProt Q5S007, G2019S) | binding, competition with immobilised ligand | 1 µM | remaining binding | 12% |
| CCCCC(=O)Nc1ccc(-c2ccc3ncn(CCC)c(=O)c3c2)cn1 | cAMP-dependent protein kinase catalytic subunit beta (PRKACB, Homo sapiens, UniProt P22694) | binding, competition with immobilised ligand | 0.5 µM | remaining binding | 87% |
| C#Cc1cc(-c2cc(Nc3nc(N[C@@H](C)c4ccc(F)cn4)ncc3Cl)n[nH]2)ccc1C=O | TAOK2 | enzyme activity, inhibitor | 0.2 µM | inhibition | 3.89% |
| Cc1nc(CSc2nc(-c3ccc(C(C)(C)C)cc3)n[nH]2)cs1 | Fibroblast growth factor 14 | thermal stability | 25 µM | ΔTm | 0.3 °C |
| CCN1/C(=C/C(C)=O)Sc2ccc(F)cc21 | Nociceptin receptor (OPRL1, Homo sapiens, UniProt P41146) | ligand displacement, radioligand | 10 µM | inhibition | 0.04% |
| NC/C(=C\F)COc1cccc(Cn2c(=S)[nH]c(=O)c3[nH]cnc32)c1 | 5-hydroxytryptamine receptor 1A (HTR1A, Homo sapiens, UniProt P08908) | ligand displacement, radioligand | 10 µM | inhibition | < 50% |
| Cc1cccc(NC(=O)Cn2cc(CO)c3ccccc32)c1 | Fibroblast growth factor 14 | binding, SPR | – | koff | 0.013 s⁻¹ |
| C1=C/COCc2cc(ccc2OCCN2CCCC2)Nc2nccc(n2)-c2cccc(c2)COC/1 | Eukaryotic translation initiation factor 2-alpha kinase 1 (EIF2AK1, Homo sapiens, UniProt Q9BQI3) | binding | 0.1 µM | remaining binding | 87% |
| O=c1cc(-c2ccc([N+](=O)[O-])cc2)[nH]c2c(-c3ccc(Cl)cc3)c(Cc3ccccc3)nn12 | Fibroblast growth factor 14 | binding, SPR | – | koff | 0.00101 s⁻¹ |
| COc1ccc2oc(-c3ccc4nc(N)oc4c3)c/c(=N\c3ccccc3NC(=O)CCN)c2c1 | Serine/threonine-protein kinase BRSK2 (BRSK2, Homo sapiens, UniProt Q8IWQ3) | binding | 1 µM | remaining binding | 85% |
| CC(=O)Nc1ccc(Oc2ccc3c(c2)C(=O)N(c2cc(C)ccc2C)C3=O)cc1 | Fibroblast growth factor 14 | binding, SPR | – | kon | 69300 M⁻¹ s⁻¹ |
| Cc1cc(O)c(-c2ccc([C@@H](C)CN(C)C)cc2)c2c1[nH]c(=O)c1sccc12 | TAOK2 | enzyme activity, inhibitor | 0.1 µM | inhibition | -4.37% |
